According to ChEMBL document CHEMBL1933057, “Pyrrole alkanoic acid derivatives as nuisance inhibitors of microsomal prostaglandin E2 synthase-1” (Eur J Med Chem, 2012):
Activity calls are given as the source filed them. No cut-off for these calls is given here.

Assays:
[1] = target: T1, Prostaglandin E synthase (Homo sapiens) (UniProt O14684); assay: Inhibition of human recombinant mPGES-1 in assessed as conversion of PGH2 into PGE2 at 1 uM at 20 degC after 5 mins by HPLC-UV analysis
T1 sequence (whole entry): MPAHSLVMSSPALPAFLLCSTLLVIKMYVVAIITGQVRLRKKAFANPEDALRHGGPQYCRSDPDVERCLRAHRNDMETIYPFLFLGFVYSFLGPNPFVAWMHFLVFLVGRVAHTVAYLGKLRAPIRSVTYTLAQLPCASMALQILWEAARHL
Summary of the method: (§1)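 Commercial microsomal human recombinant mPGES-1, diluted about 1:200 in phosphate buffer (50 mM sodium phosphate, 100 mM NaCl, 20% glycerol, pH 7.2). Compound in DMSO added to Tris buffer (50 mM, pH 7.2) with freshly dissolved 2.5 mM reduced glutathione, 5 min, then enzyme, 5 min preincubation at room temperature. PGH2 started reaction, 5 min at room temperature. PGE2 measured by online SPE-HPLC-UV at 195 nm. Reference incubations without enzyme gave non-enzymatic PGE2.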

[2] = target: T1, Prostaglandin E synthase (Homo sapiens); assay: Inhibition of mPGES-1 in human A549 cell microsomes assessed as conversion of PGH2 into PGE2 at 3.3 uM at 0 degC after 5 mins by HPLC-UV analysis; settings: Microsome
Summary of the method: (§2)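 Enzyme source was microsomes from A549 cells. Compound was incubated with PGH2 substrate for 5 min at 0 °C. PGE2 formation was monitored by online solid phase extraction HPLC with UV detection. Values are means of at least two independent determinations.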

Prostaglandin E synthase [3] = target: T2, Prostaglandin E synthase (Homo sapiens, UniProt O14684); assay: Inhibition of human recombinant mPGES-1 in assessed as conversion of PGH2 into PGE2 at 20 degC after 5 mins by HPLC-UV analysis
T2 sequence (O14684 whole entry): T1 sequence (whole entry)
Summary of the method: as §1, with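 “temperature.” for “temperature. PGE2 measured by online SPE-HPLC-UV at 195 nm. Reference incubations without enzyme gave non-enzymatic PGE2.”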

[4] = target: T1, Prostaglandin E synthase (Homo sapiens); assay: Inhibition of human recombinant mPGES-1 in assessed as conversion of PGH2 into PGE2 at 10 uM at 20 degC after 5 mins by HPLC-UV analysis in presence of 0.1% Triton X-100
Summary of the method: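 Human recombinant mPGES-1 microsomes in Tris buffer (50 mM, pH 7.2) containing 2.5 mM glutathione, with 0.1% Triton X-100 added. Compound in DMSO, 5 min preincubation with enzyme at room temperature, then PGH2 substrate, 5 min reaction at 20 °C. PGE2 formed was quantified by online solid phase extraction HPLC with UV detection.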

Prostaglandin E synthase [5] = target: T2, Prostaglandin E synthase; assay: Inhibition of mPGES-1
Summary of the method: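 PGH2 was the substrate, and reactions ran for 5 min. One version used microsomes from A549 cells at 0 °C. The other used commercial microsomes containing human recombinant mPGES-1, at 20 °C or room temperature, in 50 mM Tris pH 7.2 with 2.5 mM GSH. PGE2 formed was measured by online solid-phase extraction HPLC with UV detection.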

Prostaglandin E synthase [6] = target: T2, Prostaglandin E synthase; assay: Inhibition of mPGES-1 in human A549 cell microsomes assessed as conversion of PGH2 into PGE2 at 0 degC after 5 mins by HPLC-UV analysis; parameters: species or system Microsome; summary of the method: as §2

Row | Structure (SMILES) | inhibition [1] | inhibition [2] | further results
1 | CCCCCCCCOc1ccccc1C(=O)c1c(C)c(CCC(=O)O)n(C)c1C | inactive | 23% | –
2 | CCCCCCCCCCCC(=O)c1cc(CC(=O)O)n(C)c1 | inactive | – | –
3 | CCCCCCCCCCCC(=O)c1cc(C(=O)O)n(C)c1 | inactive | – | –
4 | CCCCCCCCCCCC(=O)c1c(C)c(CCC(=O)O)n(Cc2ccc(Cl)cc2)c1C | 78% | – | –
5 | Cc1c(C(=O)CCc2ccccc2)c(C)n(C)c1CCC(=O)O | inactive | inactive | –
6 | CCCCCCCC(=O)c1c(C)c(CCC(=O)O)n(C)c1C | inactive | 55% | –
7 | CCCCCCCCCCCC(=O)c1c(C)c(CCCC(=O)O)n(C)c1C | 70% | – | –
8 | CCCCCCCCCCCC(=O)c1c(C)c(C(=O)O)n(Cc2ccccc2)c1C | 65% | – | –
9 | CCCCCCCCCCCCCCCC(=O)c1c(C)c(CCC(=O)O)n(C)c1C | 97% | 35% | –
10 | CCCCCCCCCCCC(=O)c1c(C)[nH]c(CCC(=O)O)c1C | 38% | – | –
11 | CCCCCCCCCC(=O)c1c(C)c(CCC(=O)O)n(C)c1C | inactive | 62% | –
12 | CCCCCCCCCCCC(=O)c1c(C)[nH]c(C(=O)O)c1C | 62% | – | –
13 | CCCCCCCCCCCC(=O)c1c(C)c(C(=O)O)n(-c2ccccc2)c1C | 99% | – | –
14 | CCCCCCCCCCCC(=O)c1c(C)c(CC(=O)O)n(-c2ccccc2)c1C | 23% | – | –
15 | CCCCCCCCCCCC(=O)c1c(-c2ccccc2)c(CCC(=O)O)n(C)c1C | 90% | – | IC50 (Prostaglandin E synthase [3]): 140 nM; inhibition [4]: inactive
16 | Cc1c(C(=O)c2cccc3ccccc23)c(C)n(C)c1CCC(=O)O | inactive | inactive | –
17 | CCCCCCCCCCCC(=O)c1c(C)c(CC(=O)O)n(C)c1C | 22% | – | –
18 | CCCCCCCCCCCC(=O)c1c(C)c(CCC(=O)O)n(C)c1C | 54% | 74% | IC50 (Prostaglandin E synthase [5]): 800 nM; IC50 (Prostaglandin E synthase [3]): 670 nM; inhibition [4]: inactive; IC50 (Prostaglandin E synthase [6]): 800 nM
19 | CCCCCCCCCCCCCCCCCC(=O)c1c(C)c(CCC(=O)O)n(C)c1C | 97% | inactive | –
20 | CCCCCCCCCCCC(=O)c1c(C)c(CCC(=O)O)n(Cc2ccc(OC)cc2)c1C | 72% | – | –
21 | CCCCCCOc1ccc(C(=O)c2c(C)c(CCC(=O)O)n(C)c2C)cc1 | 32% | 64% | –
22 | Cc1c(C(=O)c2ccc(-c3ccccc3)cc2)c(C)n(C)c1CCC(=O)O | inactive | inactive | –
23 | CCCCCCCCCCCC(=O)c1c(C)c(CCC(=O)O)n(Cc2ccc(O)cc2)c1C | 53% | – | –
24 | Cc1c(C(=O)Cc2ccc(-c3ccccc3)cc2)c(C)n(C)c1CCC(=O)O | inactive | – | –
25 | CS(=O)(=O)Nc1ccc([N+](=O)[O-])cc1OC1CCCCC1 [NS-398] | – | – | IC50 (Prostaglandin E synthase [5]): 10000 nM

Row | Structure (SMILES) | inhibition [1] | inhibition [2] | further results
26 | CCCCCCCOc1cccc(C(=O)c2c(C)c(CCC(=O)O)n(C)c2C)c1 | inactive | 67% | –
27 | Cc1c(C(=O)c2ccccc2)c(C)n(C)c1CCC(=O)O | inactive | inactive | –
28 | Cc1c(C(=O)c2ccc3ccccc3c2)c(C)n(C)c1CCC(=O)O | inactive | inactive | –
29 | CCCCCCCCCCCC(=O)c1c(C)c(CCC(=O)O)n(Cc2ccccc2)c1C | 62% | – | –
30 | CCCCCCCCCCCC(=O)c1c(C)c(CCC(=O)O)n(-c2ccccc2)c1C | 65% | – | –
31 | CCCCCCC(Sc1nc(Cl)cc(NCc2ccc(-c3ccccc3)cc2)n1)C(=O)O (stereo not drawn) | – | – | inhibition [4]: inactive
32 | CCCCCCCCCCCC(=O)c1c(C)c(CCC(=O)NS(=O)(=O)c2ccccc2)n(C)c1C | 77% | – | –
33 | CCCCCCCCCCCC(=O)c1cc(CCC(=O)O)n(C)c1 | inactive | – | –
34 | CCCCCCCCCCCC(=O)c1c(C)c(CCC#N)n(C)c1C | 22% | – | –
35 | CCCCCCCCCCCCc1c(C)c(C(=O)O)n(C)c1C | 37% | – | –
36 | CCCCCCCCCCCC(=O)c1c(C)c(CCC(=O)O)n(Cc2ccc(C)cc2)c1C | 52% | – | –
37 | CCCC(=O)c1c(C)c(CCC(=O)O)n(C)c1C | inactive | inactive | –
38 | CCCCCCCCCCCC(=O)c1c(C)c(CCC(=O)NN)n(C)c1C | 35% | – | –
39 | CCCCCCCCCCCC(=O)c1c(C)c(CCC(=O)O)n(Cc2ccc(C(N)=O)cc2)c1C | 28% | – | –
40 | CCCCCCCCCCCC(=O)c1c(C)c(CCC(N)=O)n(C)c1C | 39% | – | –
41 | CCCCCCCCCCCC(=O)c1c(C)c(CCC(=O)NS(C)(=O)=O)n(C)c1C | 52% | – | IC50 (Prostaglandin E synthase [3]): 600 nM; inhibition [4]: inactive
42 | CCCCCCCCCCCC(=O)c1c(C)c(CC(=O)O)n(Cc2ccccc2)c1C | 35% | – | –
43 | CCCCCCCCCCCCCC(=O)c1c(C)c(CCC(=O)O)n(C)c1C | 91% | 63% | –
44 | CCCCCCCCCCCC(=O)c1c(C)c(C(=O)O)n(C)c1C | 59% | – | –
45 | CCCCCCCCCCCC(=O)c1c(-c2ccccc2)c(CCC(=O)O)n(Cc2ccccc2)c1C | 64% | – | –
46 | CCCCCCCCCCCC(=O)c1c(C)c(CCC(=O)O)n(Cc2ccc(C(=O)O)cc2)c1C | 27% | – | –
47 | CC(C)c1ccc2c(c1)c(SC(C)(C)C)c(CC(C)(C)C(=O)O)n2Cc1ccc(Cl)cc1 | – | – | inhibition [4]: 75%
48 | CCCCCCCCCCCC(=O)c1c(C)[nH]c(CC(=O)O)c1C | 17% | – | –
49 | CCCCCCC(=O)c1c(C)c(CCC(=O)O)n(C)c1C | inactive | inactive | –
